According to ChEMBL document CHEMBL4052597, “Symmetrically Substituted Xanthone Amphiphiles Combat Gram-Positive Bacterial Resistance with Enhanced Membrane Selectivity” (J Med Chem, 2017):
Values after ≈ are worked out from the molar mass of the structure shown. Active and inactive are the calls of the source. No cut-off for these calls is given here.

How the values were obtained:
Lipid bilayer [1] = test: Induction of membrane damage in DOPC/cholesterol large unilamellar vesicles assessed as calcein leakage at compound to lipid ratio of 1:16 after 1 hr by fluorescence assay relative to control
How it was run: (§1)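 100 nm calcein-loaded LUVs made by film hydration; lipid content set by total phosphorus assay. DOPC/cholesterol (3:1, w/w) mimics mammalian and DOPE/DOPG (3:1, w/w) bacterial membranes. Compound in DMF added at lipid-to-compound ratio 16 (6.25 µM compound), final DMF limited to 0.5%. Fluorescence monitored at ex 490/em 520 nm for 1 hour; replicated.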

Staphylococcus aureus [2] = test: Antibacterial activity against Staphylococcus aureus ATCC 29213 infected in C57BL6 mouse cornea assessed as decrease in number of viable bacteria at 0.5% administered topically at 2 hrs interval for 4 times starting on day 1 post infection measured post last dose relative to control; type: functional
Staphylococcus aureus [3] = test: Antibacterial activity against methicillin-sensitive Staphylococcus aureus DM4583R after 24 hrs by two fold dilution assay; type: functional
How it was run: (§2)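 CLSI broth macrodilution in cation-adjusted Mueller-Hinton broth. Compounds were dissolved in DMF and diluted in PBS to a 1000 µg/mL stock, then serially 2-fold diluted in CA-MHB. The inoculum came from colonies on 18-20 h TSA plates (direct colony suspension), adjusted to ~5×10^5 CFU/mL. Incubation was 24 h at 35 °C. MIC is the lowest concentration with no visible growth versus control. Biological replicates.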

Staphylococcus aureus [4] = test: Bactericidal activity against methicillin-resistant Staphylococcus aureus DM21455 assessed as log reduction in bacterial load at 2 times MIC after 2 hrs by time kill assay; type: functional
How it was run: (§3)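 MRSA DM21455 was taken from colonies on 18-22 h TSA plates and diluted to 10^5~10^6 CFU/mL in PBS. Cells were exposed to 0.5×, 1×, 2× and 4× MIC at 35 °C, with a PBS control. Samples were taken at 10 min, 30 min, 1, 2, 4 and 8 h, 10-fold diluted in PBS and plated on MHA. Colonies were counted after 24-48 h at 35 °C. Replicated.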

[5] = Cytotoxicity against human corneal fibroblasts assessed as reduction in cell viability up to 250 uM after 4 hrs by CytoTox-ONE reagent-based LDH assay relative to control; conditions: corneal fibroblast
How it was run: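 Human corneal fibroblasts exposed to compound; cytotoxicity taken from LDH leakage, with cells treated with 1% triton X-100 as positive control. Measurements replicated.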

Staphylococcus aureus [6] = test: Antibacterial activity against methicillin-sensitive Staphylococcus aureus DM4299 after 24 hrs by two fold dilution assay; type: functional; conditions: DM4299, 24 h; how it was run: as §2
[7] = Solubility of the compound in water; type: physicochemical; conditions: buffer
Enterococcus hirae = test: Antibacterial activity against Enterococcus hirae ATCC 9790 after 24 hrs by two fold dilution assay; type: functional; conditions: ATCC 9790, 24 h
How it was run: (§4)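 Broth macro-dilution per CLSI in cation-adjusted Mueller-Hinton broth; compounds dissolved in DMF, diluted in PBS to 1000 µg/mL stock, then serial 2-fold dilutions in CA-MHB in tubes. Inoculum from 18-20 h TSA colonies (direct colony suspension), adjusted to about 5× 10^5 CFU/mL. MIC read after 24 h at 35 °C as lowest concentration with no visible growth; biological replicates.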

Staphylococcus aureus [8] = test: Antibacterial activity against methicillin-resistant Staphylococcus aureus ATCC BAA-38 after 24 hrs by two fold dilution assay; type: functional; conditions: ATCC BAA-38, 24 h; how it was run: as §2
Staphylococcus aureus [9] = test: Antibacterial activity against methicillin-resistant Staphylococcus aureus DB68004 after 24 hrs by two fold dilution assay; type: functional; conditions: DB68004, 24 h; how it was run: as §2
Staphylococcus aureus [10] = test: Antibacterial activity against methicillin-resistant Staphylococcus aureus DM 9808R after 24 hrs by two fold dilution assay; type: functional; how it was run: as §2
Enterococcus faecium [11] = test: Antibacterial activity against vancomycin A-resistant Enterococcus faecium VRE 1008 after 24 hrs by two fold dilution assay; type: functional; conditions: VRE 1008, 24 h; how it was run: as §2
Staphylococcus aureus [12] = test: Antibacterial activity against methicillin-resistant Staphylococcus aureus ATCC 43300 after 24 hrs by two fold dilution assay; type: functional; conditions: ATCC 43300, 24 h; how it was run: as §2
Staphylococcus aureus [13] = test: Disruption of membrane in Staphylococcus aureus isolate DM4001R assessed as increase in ATP leakage at 4 times MIC after 1 hr by ATP bioluminescent assay relative to control; type: functional
How it was run: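 S. aureus DM4001 grown to exponential phase, washed three times in 20 mM PBS (pH 7), resuspended to OD600 0.2. Compound added, suspensions held 1 hour at 37 °C, then centrifuged. Supernatant mixed with luciferase/luciferin enzyme mix; extracellular ATP quantified by luminescence. Replicated.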

Staphylococcus aureus [14] = test: Antibacterial activity against methicillin-resistant Staphylococcus aureus DB57964 after 24 hrs by two fold dilution assay; type: functional; conditions: DB57964, 24 h; how it was run: as §2
Staphylococcus aureus [15] = test: Antibacterial activity against methicillin-sensitive Staphylococcus aureus ATCC 29213 after 24 hrs by two fold dilution assay; type: functional; conditions: ATCC 29213, 24 h; how it was run: as §2
Staphylococcus aureus [16] = test: Antibacterial activity against Staphylococcus aureus ATCC 29213 at 0.5 times MIC after 17 serial passages; type: functional
How it was run: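 Serial-passage resistance selection in S. aureus ATCC29213. MIC was determined by CA-MHB broth macrodilution (2-fold dilutions, ~5×10^5 CFU/mL, 35 °C). Cells grown at 0.5× MIC were recovered and used to prepare the inoculum for the next MIC assay, with MIC change read after each 24 h/35 °C round. This was repeated for 17 passages, or 30 passages for one compound. Replicated.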

Staphylococcus aureus [17] = test: Bactericidal activity against methicillin-resistant Staphylococcus aureus DM21455 assessed as log reduction in bacterial load at 4 times MIC after 10 mins by time kill assay; type: functional; how it was run: as §3
Staphylococcus aureus [18] = test: Antibacterial activity against methicillin-resistant Staphylococcus aureus DB6506 after 24 hrs by two fold dilution assay; type: functional; conditions: DB6506, 24 h; how it was run: as §2
Staphylococcus aureus [19] = test: Antibacterial activity against methicillin-resistant Staphylococcus aureus DM 21455 after 24 hrs by two fold dilution assay; type: functional; conditions: DM 21455, 24 h; how it was run: as §2
Bacillus cereus = test: Antibacterial activity against Bacillus cereus ATCC 11778 after 24 hrs by two fold dilution assay; type: functional; conditions: ATCC 11778, 24 h; how it was run: as §4
Staphylococcus aureus [20] = test: Antibacterial activity against Staphylococcus aureus ATCC 700699 infected in C57BL6 mouse cornea assessed as decrease in number of viable bacteria at 0.5% administered topically at 2 hrs interval for 4 times starting on day 1 post infection measured post last dose relative to control; type: functional, Mu50
Staphylococcus aureus [21] = test: Antibacterial activity against Staphylococcus aureus DM 4001R after 24 hrs by two fold dilution assay; type: functional; how it was run: as §2
Staphylococcus aureus [22] = test: Antibacterial activity against methicillin-sensitive Staphylococcus aureus ATCC 6538 after 24 hrs by two fold dilution assay; type: functional; conditions: ATCC 6538, 24 h; how it was run: as §2
Enterococcus faecalis = test: Antibacterial activity against Enterococcus faecalis ATCC 29212 after 24 hrs by two fold dilution assay; type: functional; conditions: ATCC 29212, 24 h; how it was run: as §4
Staphylococcus aureus [23] = test: Antibacterial activity against methicillin-sensitive Staphylococcus aureus ATCC 29737 after 24 hrs by two fold dilution assay; type: functional; conditions: ATCC 29737, 24 h; how it was run: as §2
Enterococcus faecium [24] = test: Antibacterial activity against vancomycin A-resistant Enterococcus faecium VRE 1007 after 24 hrs by two fold dilution assay; type: functional; conditions: VRE 1007, 24 h; how it was run: as §2
Lipid bilayer [25] = test: Induction of membrane damage in DOPE/DOPG large unilamellar vesicles assessed as calcein leakage at compound to lipid ratio of 1:16 after 1 hr by fluorescence assay relative to control; how it was run: as §1
Staphylococcus aureus [26] = test: Antibacterial activity against methicillin-resistant Staphylococcus aureus ATCC 700699 after 24 hrs by two fold dilution assay; type: functional; conditions: Mu50, 24 h; how it was run: as §2
Staphylococcus aureus [27] = test: Disruption of cytoplasmic membrane in Staphylococcus aureus isolate DM4001R at 2 times MIC after 3000 secs by SYTOX green dye based fluorescence assay; type: functional
How it was run: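 Clinical S. aureus isolate DM4001R incubated with SYTOX Green plus compound; membrane permeabilization read as increased fluorescence intensity. Measurements replicated.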

Enterococcus faecium [28] = test: Antibacterial activity against vancomycin A-resistant Enterococcus faecium VRE 1006 after 24 hrs by two fold dilution assay; type: functional; conditions: VRE 1006, 24 h; how it was run: as §2
Staphylococcus aureus [29] = test: Antibacterial activity against methicillin-sensitive Staphylococcus aureus DM4400R after 24 hrs by two fold dilution assay; type: functional; how it was run: as §2

For `COC(=O)[C@H](CCCNC(=N)N)NC(=O)COc1cc(OCC=C(C)C)cc2oc3cc(OCC=C(C)C)cc(OCC(=O)N[C@@H](CCCNC(=N)N)C(=O)OC)c3c(=O)c12`, the Activity (Lipid bilayer [1]) was < 20%, the Activity (Staphylococcus aureus [2]) was 98.5% and the MIC (Staphylococcus aureus [3]) was 1.56 µg/mL (≈ 1.83 µM). The “log(activity)” value (Staphylococcus aureus [4]) was 3, the Activity [5] was “Non-Toxic” and the MIC (Staphylococcus aureus [6]) was 3.13 µg/mL (≈ 3.67 µM). For the same molecule, the solubility [7] was “Soluble”, the MIC (Enterococcus hirae) was 6.25 µg/mL (≈ 7.33 µM) and the MIC (Staphylococcus aureus [8]) was 3.13 µg/mL (≈ 3.67 µM). For the same molecule, the MIC (Staphylococcus aureus [9]) was 3.13 µg/mL (≈ 3.67 µM), the MIC (Staphylococcus aureus [10]) was 0.78 µg/mL (≈ 0.914 µM) and the MIC (Enterococcus faecium [11]) was 6.25 µg/mL (≈ 7.33 µM). For the same molecule, the MIC (Staphylococcus aureus [12]) was 1.56 µg/mL (≈ 1.83 µM), the Activity (Staphylococcus aureus [13]) was 59.6% and the MIC (Staphylococcus aureus [14]) was 1.56 µg/mL (≈ 1.83 µM). The MIC (Staphylococcus aureus [15]) was 3.13 µg/mL (≈ 3.67 µM), the Activity (Staphylococcus aureus [16]) was “Active” and the “log(activity)” value (Staphylococcus aureus [17]) was 3. The MIC (Staphylococcus aureus [18]) was 1.56 µg/mL (≈ 1.83 µM), the MIC (Staphylococcus aureus [19]) was 1.56 µg/mL (≈ 1.83 µM) and the MIC (Bacillus cereus) was 3.13 µg/mL (≈ 3.67 µM). The Activity (Staphylococcus aureus [20]) was 92.8%, the MIC (Staphylococcus aureus [21]) was 0.78 µg/mL (≈ 0.914 µM) and the MIC (Staphylococcus aureus [22]) was 0.78 µg/mL (≈ 0.914 µM). The MIC (Enterococcus faecalis) was 3.13 µg/mL (≈ 3.67 µM), the MIC (Staphylococcus aureus [23]) was 0.78 µg/mL (≈ 0.914 µM) and the MIC (Enterococcus faecium [24]) was 6.25 µg/mL (≈ 7.33 µM). For the same molecule, the Activity (Lipid bilayer [25]) was 58.7%, the MIC (Staphylococcus aureus [26]) was 3.13 µg/mL (≈ 3.67 µM) and the Activity (Staphylococcus aureus [27]) was “Active”. The MIC (Enterococcus faecium [28]) was 6.25 µg/mL (≈ 7.33 µM) and the MIC (Staphylococcus aureus [29]) was 0.78 µg/mL (≈ 0.914 µM).
